Results: ChEMBL document CHEMBL1156503, “Long-acting kappa opioid antagonists disrupt receptor signaling and produce noncompetitive effects by activating c-Jun N-terminal kinase” (J Biol Chem, 2007)
Activity calls are given as the source filed them.

How the values were obtained:
Mus musculus [1] = assay: Inhibition of U50488-induced analgesic activity against C57BL/6 mouse assessed as tail withdrawal latency at 10 mg/kg, ip after 2 days; assay type: functional, organism-based; set-up: dose 10 mg/kg
Outline: (§1)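 Male C57Bl/6 mice, 20–30 g. Single 10 mg/kg i.p. dose or saline. At set days, U50,488 15 mg/kg i.p. was given and tail-withdrawal latency from 52 ± 1 °C water measured 30 min later, 15 s cut-off. One-way ANOVA with Bonferroni post hoc test.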

Mus musculus [2] = assay: Inhibition of U50488-induced analgesic activity against C57BL/6 mouse assessed as tail withdrawal latency at 10 mg/kg, ip; assay type: functional, organism-based; set-up: dose 10 mg/kg; outline: as §1
[3] = target: T1, c-Jun N-terminal kinase, JNK (Homo sapiens, UniProt P45983+P53779+P45984); assay: Increase of JNK phosphorylation in U50488 treated HEK293 cells expressing GFP tagged kappa opioid receptor; assay type: cell-based
Outline: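 KOR-GFP HEK293 cells under G418, serum-starved 18 h, then concentration series for 1 h at 37 °C. Lysate (40 μg protein) immunoblotted for phospho-JNK, p54 and p46 summed, normalised to basal (100%). EC50 from nonlinear regression; n = 3–5 separate cultures.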

[4] = target: T1, c-Jun N-terminal kinase, JNK; assay: Increase of JNK phosphorylation in U50488 treated HEK293 cells expressing GFP tagged kappa opioid receptor relative to U50,488; assay type: cell-based
[5] = target: T1, c-Jun N-terminal kinase, JNK; assay: Increase of JNK phosphorylation in U50488 treated untransfected HEK293 cells at 100 uM after 15 mins; assay type: cell-based
[6] = target: T1, c-Jun N-terminal kinase, JNK; assay: Increase of U50488-induced JNK phosphorylation in untransfected HEK293 cells at 50 uM after 15 mins; assay type: cell-based
Mus musculus [7] = assay: Inhibition of U50488-induced analgesic activity against C57BL/6 mouse assessed as tail withdrawal latency at 10 mg/kg, ip upto 21 days; assay type: functional, organism-based; set-up: dose 10 mg/kg; outline: as §1
[8] = target: T1, c-Jun N-terminal kinase, JNK; assay: Increase of JNK phosphorylation in U50488 treated untransfected HEK293 cells at 10 uM after 1 hr; assay type: cell-based
Outline: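 Untransfected HEK293 cells grown without G418, serum-starved 18 h, then ligand 10 μM for 1 h at 37 °C. Phospho-JNK immunoblot quantified as % of basal untreated control, n = 3–7.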

Mus musculus [9] = assay: Effect on U50488-induced analgesic activity in C57BL/6 mouse assessed as tail withdrawal latency at 10 mg/kg, ip; assay type: functional, organism-based; set-up: dose 10 mg/kg
Outline: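 Male mice, 20–30 g, 8–12 weeks old, got a single ip injection in saline (control: saline). At set times from 24 h to 28 days afterward, they were challenged with U50,488 15 mg/kg ip. Tail-withdrawal latency from 52 ± 1 °C water was read 30 min later, with a 15 s cut-off. Groups were compared with saline by one-way ANOVA and Bonferroni.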

Mus musculus [10] = assay: Inhibition of U50488-induced analgesic activity against C57BL/6 mouse assessed as tail withdrawal latency at 10 mg/kg, ip for 14 days; assay type: functional, organism-based; set-up: dose 10 mg/kg; outline: as §1
Mus musculus [11] = assay: Inhibition of U50488-induced analgesic activity against C57BL/6 mouse assessed as tail withdrawal latency at 10 mg/kg, ip after 28 days; assay type: functional, organism-based; set-up: dose 10 mg/kg; outline: as §1
[12] = target: Kappa-type opioid receptor (Mus musculus, UniProt P33534); assay: Displacement of [3H]U69,593 from kappa opioid receptor in mouse brain tissue
Kappa-type opioid receptor, sequence (P33534 whole entry): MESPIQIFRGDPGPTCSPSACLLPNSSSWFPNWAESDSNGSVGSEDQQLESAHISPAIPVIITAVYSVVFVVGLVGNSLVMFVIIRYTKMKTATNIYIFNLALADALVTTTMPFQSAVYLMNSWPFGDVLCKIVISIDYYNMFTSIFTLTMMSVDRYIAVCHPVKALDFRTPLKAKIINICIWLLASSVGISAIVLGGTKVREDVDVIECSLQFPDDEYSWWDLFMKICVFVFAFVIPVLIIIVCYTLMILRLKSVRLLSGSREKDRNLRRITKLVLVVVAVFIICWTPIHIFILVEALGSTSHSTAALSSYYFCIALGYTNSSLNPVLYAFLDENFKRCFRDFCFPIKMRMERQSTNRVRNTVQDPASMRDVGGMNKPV

Mus musculus [13] = assay: Increase of JNK phosphorylation in mouse spinal cord at 10 mg/kg, ip after 1 hr; assay type: organism-based; set-up: dose 10 mg/kg
Outline: (§2)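 C57Bl/6 mice (wild type; KOR−/− as control) given 10 mg/kg i.p. Spinal cord and striatum dissected 60 min later and Dounce-homogenised in lysis buffer with phosphatase and protease inhibitors. Phospho-JNK immunoblot expressed as % of basal untreated control.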

Mus musculus [14] = assay: Increase of JNK phosphorylation in mouse striatum at 10 mg/kg, ip after 1 hr; assay type: organism-based; set-up: dose 10 mg/kg; outline: as §2
[15] = target: T1, c-Jun N-terminal kinase, JNK; assay: Increase in JNK phosphorylation in pertussis toxin treated HEK293 cells expressing GFP tagged kappa opioid receptor at 10 uM after 1 hr; assay type: cell-based
Outline: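 KOR-GFP HEK293 cells serum-starved, pretreated with pertussis toxin 200 ng/ml for 18 h at 37 °C, then ligand 10 μM for 1 h at 37 °C. Phospho-JNK p54/p46 read by infrared immunoblot with β-actin loading control. Expressed as % basal, n = 3–4; Student's t test.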

Mus musculus [16] = assay: Reversal of inhibition of U50488-induced analgesic activity against C57BL/6 mouse assessed as tail withdrawal latency at 10 mg/kg, ip after 8 days in presence of SP600125; assay type: functional, organism-based; set-up: dose 10 mg/kg
Outline: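 Wild-type mice given SP600125 30 mg/kg i.p. (vehicle 5% […]/20% Cremophor EL/75% saline) 24 h and 30 min before 10 mg/kg i.p. test drug. Day 7–8: U50,488 25 mg/kg i.p. challenge, then tail-flick latency in 52 °C water, 15 s cut-off.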

C=CCN1CC[C@]23c4c5ccc(O)c4O[C@H]2C(=O)CC[C@@]3(O)[C@H]1C5
Activity (Mus musculus [1]): inactive | Activity (Mus musculus [2]): Active

CO[C@@]12CC[C@@]3(C[C@@H]1[C@](C)(O)C(C)(C)C)[C@H]1Cc4ccc(O)c5c4[C@@]3(CCN1CC1CC1)[C@H]2O5
Activity [3]: inactive | Intrinsic activity [4]: inactive

COc1ccc(C[C@H]2NC[C@H](O)[C@H]2OC(C)=O)cc1
Activity [5]: Active | Activity [6]: Active

N=C(N)Nc1ccc2[nH]c3c(c2c1)C[C@@]1(O)[C@H]2Cc4ccc(O)c5c4[C@@]1(CCN2CC1CC1)[C@H]3O5
Activity (Mus musculus [7]): Active | Activity [8]: inactive

Oc1c2ccccc2c2c3c(cccc13)N=N2
Activity (Mus musculus [9]): inactive

CC(C)C[C@H](NC(=O)[C@H](Cc1ccccc1)NC(=O)CNC(=O)CNC(=O)[C@@H](N)Cc1ccc(O)cc1)C(=O)N[C@@H](CCCNC(=N)N)C(=O)N[C@@H](CCCNC(=N)N)C(=O)N[C@@H](CCC(N)=O)C(=O)N[C@@H](Cc1ccccc1)C(=O)N[C@@H](CCCCN)C(=O)N[C@H](C(=O)N[C@H](C(=O)N[C@H](C(=O)O)[C@@H](C)O)C(C)C)C(C)C [DYNORPHIN B]
EC50 [3]: 87 nM | Intrinsic activity [4]: 0.61

CC(C)[C@@H](CN1CC[C@@](C)(c2cccc(O)c2)[C@@H](C)C1)NC(=O)[C@H]1Cc2ccc(O)cc2CN1 [JDTIC]
Activity (Mus musculus [10]): Active | EC50 [3]: 5 nM | Activity [8]: inactive | Intrinsic activity [4]: 0.57

Oc1ccc2c3c1O[C@H]1c4[nH]c5c(c4C[C@@]4(O)[C@@H](C2)N(CC2CC2)CC[C@]314)C[C@@]1(O)[C@H]2Cc3ccc(O)c4c3[C@@]1(CCN2CC1CC1)[C@H]5O4 [NORBINALTORPHIMINE]
Activity (Mus musculus [7]): Active | Activity (Mus musculus [11]): inactive | Kd [12]: 1.65 nM | EC50 [3]: 158 nM | Activity [8]: inactive | Activity (Mus musculus [13]): Active | Activity (Mus musculus [14]): Active | Activity [15]: inactive | Intrinsic activity [4]: 0.84 | Activity (Mus musculus [16]): Active
